Assay outcomes as filed in PubChem.
RGS4 act – RGS4 potentiators or activators, primary screen, cell-based, HEK293 M3R inducible RGS4, calcium flux; carbachol calcium flux Fluo4; stronger effect = lower value; B-score at 10 µM; actives 0.92% (n = 310,000);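 active means B-score of the integrated calcium signal more than 4 SD below the library mean, with starting fluorescence not abnormally high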;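 further: negative B-score means reduced calcium response which marks RGS4 activation or potentiation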
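System – HEK293 FlpIn-TREx cells, stable M3R, doxycycline-inducible RGS4 · Reagent – ECmax carbachol challenge · Times – compound preincubation 20 min at room temperature before agonist · Technique – Fluo4 fluorescence kinetic imaging of calcium · Measure – B score of integrated Fluo4 ratio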
MrgX1 agonist – agonists of human MrgX1 receptor, primary screen, HEK293 cells, Fluo-4 calcium flux; actives 0.44% (n = 310,000); AID 588627, 2011; Mas-related G-protein coupled receptor member X1 (Homo sapiens), Q96LB2; B-score at 10 µM; Fluo-4 calcium fluorescence, agonist mode; stronger effect = higher value;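 active means calcium response B-score plate-corrected fluorescence ratio at least 3 library SD, with starting fluorescence B-score inside 5 SD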
Target sequence (Q96LB2 whole entry, looked up): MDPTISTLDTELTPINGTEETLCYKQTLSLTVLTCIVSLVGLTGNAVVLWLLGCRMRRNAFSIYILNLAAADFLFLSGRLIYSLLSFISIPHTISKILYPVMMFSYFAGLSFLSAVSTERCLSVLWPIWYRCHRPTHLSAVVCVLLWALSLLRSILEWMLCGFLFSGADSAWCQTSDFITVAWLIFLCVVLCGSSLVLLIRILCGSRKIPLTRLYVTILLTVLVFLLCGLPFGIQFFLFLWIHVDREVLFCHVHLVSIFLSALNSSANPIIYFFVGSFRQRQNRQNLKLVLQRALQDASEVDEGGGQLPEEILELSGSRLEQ
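System: HEK293 cells stably expressing human MrgX1 receptor; Dosing: test compound in the initial addition of three; Schedule: overnight plating, then 30 min 37 °C plus 30 min room-temperature dye loading; Detection: kinetic calcium dye fluorescence, Fluo-4 NW; Controls: per-plate positive and negative controls for Z′ factor.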
MrgX1 allo act – positive allosteric modulators of MrgX1, primary screen, HEK293 cells, Fluo-4 calcium flux; Mas-related G-protein coupled receptor member X1 (Homo sapiens), Q96LB2; FDSS; stronger effect = higher value; B-score at 10 µM; actives 0.63% (n = 310,000);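 active means plate-corrected calcium response at least 3 library SD above typical, normal starting fluorescence, not activating the receptor alone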;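 further: compound read alongside a low EC10 to EC30 dose of BAM8-22 agonist; peak minus trough fluorescence over baseline measured at the second addition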
MrgX1 antagonist – antagonists of human MrgX1 receptor, primary screen, HEK293 cells, Fluo-4 calcium flux; B-score at 10 µM; BAM8-22 antagonism; stronger effect = lower value; actives 1.3% (n = 310,000); AID 588676, 2011; Mas-related G-protein coupled receptor member X1 (Homo sapiens), Q96LB2;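 active means calcium-response B-score plate-corrected more than 3 library SD below zero, starting fluorescence within 5 deviations, no agonist response on first addition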;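 further: peak minus trough fluorescence over baseline after final BAM8-22 challenge near maximal dose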
RGS4 block – RGS4 inhibitors, primary screen, cell-based, HEK293 M3R inducible RGS4, calcium flux; actives 0.45% (n = 310,000); B-score at 10 µM; Regulator of G-protein signaling 4 (Homo sapiens), P49798; Fluo-4 calcium flux; stronger effect = higher value; triggered by carbachol at its EC20;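 active means B-score, a plate-corrected calcium signal, over three deviations above library mean, with baseline fluorescence within five deviations of library mean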;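 further: RGS4 expression induced by doxycycline in cells with stable M3 receptor; B-score is computed from the integrated fluorescence ratio over baseline after carbachol; higher B-score means a larger calcium signal and so more RGS4 inhibition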
Target sequence (P49798 whole entry, looked up): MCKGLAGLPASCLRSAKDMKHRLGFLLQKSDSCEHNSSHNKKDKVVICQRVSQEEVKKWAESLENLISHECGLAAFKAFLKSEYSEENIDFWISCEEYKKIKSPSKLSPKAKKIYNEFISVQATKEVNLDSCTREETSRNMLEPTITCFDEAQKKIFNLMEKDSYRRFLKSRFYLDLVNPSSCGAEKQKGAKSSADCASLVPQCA
RGS4 block valid – enhanced carbachol calcium response, M3R/RGS4 cells, RGS4 inhibitor project, cell-based, validation screen, HEK293 M3R/RGS4, calcium flux | actives 65% (n = 1,700) | carbachol calcium Fluo-4 fluorescence; carbachol added at its EC20; 0 = buffer wells, 100 = carbachol control | AID 492999, 2010 | shares compounds with RGS4 block | calcium response, % at 10 µM;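 active means duplicate-averaged calcium response above the buffer-only control mean plus 5 SD of those controls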;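 further: integrated fluorescence ratio F max minus min over baseline F0; higher response in RGS4-induced cells means RGS4 inhibition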
RGS4 uninduced – carbachol calcium response in non-induced M3R cells, confirmation, counter-screen for RGS4 inhibitor project, cell-based, HEK293 M3R. actives 20% (n = 1,900). carbachol calcium Fluo-4; submaximal (EC20) carbachol stimulus; buffer wells 0%, carbachol control wells 100%. activity (percent), % at 10 µM. shares compounds with RGS4 block; call rule not given here;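 further: RGS4 induction absent so cells express M3R without RGS4; higher means more calcium signal and flags a non-specific hit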
M3R basal Ca ctr – second RGS4 inhibitor counter-screen in uninduced cells lacking carbachol. shares compounds with RGS4 block. HEK293 M3R/RGS4 non-induced, Fluo-4 calcium, no carbachol; normalised: buffer wells 0%, carbachol wells 100%. calcium response (agonist-mode artifact), % at 10 µM. actives 22% (n = 1,900);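 active means duplicate-averaged calcium rise in uninduced cells above buffer wells' mean plus 5 SD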
MrgX1 ag reconf – MrgX1 receptor agonists, duplicate retest, confirmation, HEK293 cells, Fluo-4 calcium flux; actives 78% (n = 600); AID 602412, 2012; Fluo-4 calcium fluorescence, FDSS; activation, % at 10 µM; shares compounds with MrgX1 agonist;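 active means calcium signal rise, corrected for plate position, at least 3 library SD high, with starting brightness within 5 such deviations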
HEK293 Ca flux – nonspecific calcium signal in parental HEK293, confirmation, counter-screen for MrgX1 antagonist project, parental HEK293 cells, Fluo-4 calcium flux; AID 624111, 2012; shares compounds with MrgX1 antagonist; fluorescence ratio F(max-min)/F0 at 10 µM; actives 2% (n = 4,000); Fluo-4 calcium fluorescence, FDSS;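 active means duplicate-averaged calcium fluorescence ratio at least three times the standard deviation of buffer wells, a nonspecific response in parental cells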
HEK293 Ca counter – calcium response in parental HEK293 cells, primary screen, counter-screen for MrgX1 allosteric activator project, cell-based, Fluo-4 calcium flux, duplicate | shares compounds with MrgX1 antagonist | Fluo-4 fluorescence ratio; stronger effect = higher value | actives 0.4% (n = 4,000) | fluorescence ratio F(max-min)/F0 at 10 µM;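 active means calcium fluorescence ratio, averaged over duplicates, at least 3 SD of the buffer-well ratio, meaning a nonspecific response in receptor-free cells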;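 further: untransfected parental HEK293 lacking MrgX1 used as counterscreen for MrgX1 allosteric activators; fluorescence change taken during the second addition on a kinetic imager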
HEK293 Ca cntr2 – calcium response in parental HEK293 cells, primary screen, counter-screen for MrgX1 agonist project, cell-based, Fluo-4 calcium flux, duplicate, agonist mode. shares compounds with MrgX1 antagonist. Fluo-4 calcium fluorescence (FDSS); stronger effect = higher value. fluorescence ratio F(max-min)/F0 at 10 µM. actives 8.7% (n = 4,000);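 active means calcium fluorescence ratio at least three times the spread of buffer wells, meaning a non-specific response in parental cells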
Numbers without * were called inactive; i = inactive; · = not tested or not shown. In the library only some 3.5% were active in any assay of this set; here they are far more common.

SMILES	RGS4 act	MrgX1 agonist	MrgX1 allo act	MrgX1 antagonist	RGS4 block	RGS4 uninduced	M3R basal Ca ctr	others
CC(=O)Nc1ccccc1C(=O)C(=O)Nc1cccc(C(=O)N2CCC3(CC2)OCCO3)c1	i	i	i	i	i	·	·
COc1ccc(N2C(=O)NC(=O)/C(=C\c3ccc([N+](=O)[O-])s3)C2=O)cc1	i	i	i	i	5.24*	i	i	RGS4 block valid=22.5%*
COc1ccc2c(C)c(CCC(=O)N3C[C@H]4C[C@@H](C3)c3cccc(=O)n3C4)c(=O)oc2c1	i	i	i	i	i	·	·
C[C@H]1CCCC(=O)CCC/C=C/c2cc(O)cc(O)c2C(=O)O1	i	i	i	i	8.18*	i	i	RGS4 block valid=35.0%*
CC(C)(C)c1cc(OC(=O)Cc2ccccc2)ccc1O	i	i	i	i	i	·	·
Cc1ccc(-c2cc(-c3ccc(C)cc3)[n+](-c3ccccc3)c(-c3ccc(C)cc3)c2)cc1	-10.7*	77.4*	i	i	i	·	·	MrgX1 ag reconf=350.6%*;HEK293 Ca flux=i;HEK293 Ca counter=i;HEK293 Ca cntr2=81.8*
CCCN1C2CCCC1CC(NC(C)=O)C2 (stereo not drawn)	i	49.9*	i	i	i	·	·	MrgX1 ag reconf=i;HEK293 Ca flux=i;HEK293 Ca counter=i;HEK293 Ca cntr2=i
C#CCOC(=O)C1=CCCN(C)C1	·	89.9*	i	i	·	·	·	MrgX1 ag reconf=281.1%*;HEK293 Ca flux=i;HEK293 Ca counter=i;HEK293 Ca cntr2=54.2*
OC(CN1CCOCC1)c1csc2ccccc12 (stereo not drawn)	i	i	i	i	i	·	·
O=C1NC(=O)N(CCc2ccc(F)cc2)C(=O)/C1=C/c1cccs1	i	i	i	i	i	i	i
Oc1ccccc1-[n+]1c(-c2ccccc2)cc(-c2ccccc2)c(O)c1-c1ccccc1	i	i	i	i	i	·	·
O=c1nc(/C=C/c2ccc(Cl)cc2Cl)cc(C(F)(F)F)[nH]1	i	i	i	i	i	·	·
O=C(CCCN1CCC2(CC1)C(=O)NCN2c1ccccc1)c1ccc(F)cc1	i	76.4*	i	i	i	·	·	MrgX1 ag reconf=542.2%*;HEK293 Ca flux=i;HEK293 Ca counter=i;HEK293 Ca cntr2=99.1*
CCn1c(O)c(C=NCCN2CCOCC2)c(=O)[nH]c1=S	i	i	i	i	i	·	·
